In ChEMBL document CHEMBL2062410, “Synthesis, characterization and pharmacological study of 4,5-dihydropyrazolines carrying pyrimidine moiety” (2012):

Key:
Format in all cases: functional
[1] = Free radical scavenging activity assessed as inhibition of DPPH radical generation at 50 ug
Procedure, shortened: (§1)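 Brand-Williams method: 1 mL sample at […] per mL mixed with 2 mL of 0.2 mM methanolic DPPH. Stood 30 min at room temperature, then absorbance read at 517 nm. % scavenging calculated relative to 0.2 mM DPPH control without sample.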

[2] = Free radical scavenging activity assessed as inhibition of superoxide anion generation at 100 ug
[3] = Free radical scavenging activity assessed as inhibition of nitric oxide generation at 100 ug
[4] = Free radical scavenging activity assessed as inhibition of hydroxyl radical generation at 100 ug by Fenton reaction method
[5] = Free radical scavenging activity assessed as inhibition of DPPH radical generation at 100 ug; procedure, shortened: as §1
[6] = Free radical scavenging activity assessed as inhibition of DPPH radical generation at 25 ug; procedure, shortened: as §1
Rattus norvegicus [7] = assay: Antiinflammatory activity in Wistar albino rat assessed as inhibition of carrageenan-induced paw edema dosed at 20 mg/kg in plantar region of paw administered 30 mins before carrageenan challenge measured 0.5 hrs post carrageenan-induced inflammation
Procedure, shortened: (§2)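 Wistar albino rats of either sex, 180–250 g, fasted 12 h before and during testing. Test compounds at 20 mg/kg given 30 min before carrageenan (0.1 mL of 1% w/v) injected into the plantar paw; diclofenac 20 mg/kg as reference. Paw volume by plethysmography at 30–180 min. % inhibition = (1 − Vt/Vc) × 100 against control edema; mean ± SEM, n = 6.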

Rattus norvegicus [8] = assay: Antiinflammatory activity in Wistar albino rat assessed as inhibition of carrageenan-induced paw edema dosed at 20 mg/kg in plantar region of paw administered 30 mins before carrageenan challenge measured 3 hrs post carrageenan-induced inflammation; procedure, shortened: as §2
Mus musculus [9] = assay: Analgesic activity in Swiss albino mouse assessed as increase in reaction time at 10 mg/kg, ip measured 30 mins post dose by tail immersion method; conditions: route intraperitoneal
Procedure, shortened: (§3)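 Tail immersion in Swiss albino mice, 6 per group, heat as pain source. Tail tip dipped in a thermostatic bath held at 55 °C. Basal reaction time noted before treatment. Test compounds at 10 mg/kg i.p., with pentazocine as reference. Reaction time read at 30, 60 and 90 min, given as mean ± SEM with % increase over basal.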

Rattus norvegicus [10] = assay: Antiinflammatory activity in Wistar albino rat assessed as inhibition of carrageenan-induced paw edema dosed at 20 mg/kg in plantar region of paw administered 30 mins before carrageenan challenge measured 2 hrs post carrageenan-induced inflammation; procedure, shortened: as §2
Rattus norvegicus [11] = assay: Antiinflammatory activity in Wistar albino rat assessed as inhibition of carrageenan-induced paw edema dosed at 20 mg/kg in plantar region of paw administered 30 mins before carrageenan challenge measured 1 hr post carrageenan-induced inflammation; procedure, shortened: as §2
Rattus norvegicus [12] = assay: Antiinflammatory activity in Wistar albino rat assessed as inhibition of carrageenan-induced paw edema dosed at 20 mg/kg in plantar region of paw administered 30 mins before carrageenan challenge measured 1.5 hrs post carrageenan-induced inflammation; procedure, shortened: as §2
Rattus norvegicus [13] = assay: Antiinflammatory activity in Wistar albino rat assessed as inhibition of carrageenan-induced paw edema dosed at 20 mg/kg in plantar region of paw administered 30 mins before carrageenan challenge measured 2.5 hrs post carrageenan-induced inflammation; procedure, shortened: as §2
Mus musculus [14] = assay: Analgesic activity in Swiss albino mouse assessed as increase in reaction time at 10 mg/kg, ip measured 60 mins post dose by tail immersion method; conditions: route intraperitoneal; procedure, shortened: as §3
Mus musculus [15] = assay: Analgesic activity in Swiss albino mouse assessed as increase in reaction time at 10 mg/kg, ip measured 90 mins post dose by tail immersion method; conditions: route intraperitoneal; procedure, shortened: as §3

Compound	inhibition [1] [%]	inhibition [2] [%]	inhibition [3] [%]	inhibition [4] [%]	inhibition [5] [%]	inhibition [6] [%]	inhibition in vivo at 20 mg/kg (Rattus norvegicus [7]) [%]	inhibition in vivo at 20 mg/kg (Rattus norvegicus [8]) [%]	Activity (Mus musculus [9]) [%]	inhibition in vivo at 20 mg/kg (Rattus norvegicus [10]) [%]	inhibition in vivo at 20 mg/kg (Rattus norvegicus [11]) [%]	inhibition in vivo at 20 mg/kg (Rattus norvegicus [12]) [%]	inhibition in vivo at 20 mg/kg (Rattus norvegicus [13]) [%]	Activity (Mus musculus [14]) [%]	Activity (Mus musculus [15]) [%]
Brc1ccc(C2=NN(c3ncc(Br)cn3)[C@@H](c3ccc(Br)cc3)C2)cc1	69.7	52.5	23.8	71.4	78.2	51.5	–	–	–	–	–	–	–	–	–
Cc1ccc([C@H]2CC(c3ccc(Cl)cc3)=NN2c2ncc(Br)cn2)cc1	71.8	43.8	38.1	63.2	80	54.4	–	–	–	–	–	–	–	–	–
Clc1ccc(C2=NN(c3ncc(Br)cn3)[C@@H](c3ccc(Br)cc3)C2)cc1	67.3	24.6	38.1	70.6	78.5	52.2	–	–	–	–	–	–	–	–	–
Clc1ccc(C2=NN(c3ncc(Br)cn3)[C@@H](c3ccc(Cl)cc3)C2)cc1	69.2	38.6	31.4	69.4	78.3	54.5	–	–	–	–	–	–	–	–	–
Clc1ccc(C2=NN(c3ncc(Br)cn3)[C@@H](c3ccccc3)C2)cc1	76.5	42.6	39.1	82.6	90.5	62.7	60	75	37.62	73	71	71	70	70.79	84.65
O=[N+]([O-])c1ccc([C@H]2CC(c3ccccc3)=NN2c2ncc(Br)cn2)cc1	64.7	42.2	32.1	79.2	75.6	54.5	–	–	–	–	–	–	–	–	–
Cc1cc(C(C)(C)C)c(O)c(C(C)(C)C)c1	79.4	64	43.2	87	93.2	65.9	–	–	–	–	–	–	–	–	–
Clc1ccc([C@H]2CC(c3ccc(Br)cc3)=NN2c2ncc(Br)cn2)cc1	68.2	38.9	40.2	66.3	78.9	56.8	–	–	–	–	–	–	–	–	–
O=C(O)Cc1ccccc1Nc1c(Cl)cccc1Cl [DICLOFENAC]	–	–	–	–	–	–	61	80	–	78	69	67	71	–	–
Brc1ccc([C@H]2CC(c3ccccc3)=NN2c2ncc(Br)cn2)cc1	79.6	62.1	47.6	86.8	93.4	65.4	64	76	25.76	74	68	74	78	62.01	59.39
Clc1ccc([C@H]2CC(c3ccccc3)=NN2c2ncc(Br)cn2)cc1	78.1	60	43.3	87.9	93.5	60.1	61	78	29.71	76	70	71	72	72.16	78.31
Cc1ccc([C@H]2CC(c3ccc(Br)cc3)=NN2c2ncc(Br)cn2)cc1	66.3	50.2	33.7	71.5	69.3	55.3	–	–	–	–	–	–	–	–	–
COc1ccc([C@H]2CC(c3ccc(Cl)cc3)=NN2c2ncc(Br)cn2)cc1	79.4	58.7	46.2	81.6	89.8	68.5	58	73	28.97	70	62	64	69	39.25	71.96
CC(C)=CCN1CC[C@@]2(C)c3cc(O)ccc3C[C@@H]1[C@@H]2C (relative stereo)	–	–	–	–	–	–	–	–	25.7	–	–	–	–	45.79	67.28
Cc1ccc([C@H]2CC(c3ccccc3)=NN2c2ncc(Br)cn2)cc1	79.2	59.1	56.1	89.1	94.1	67.5	63	79	16.51	69	68	71	72	73.66	65.63
